Assay results reported in ChEMBL document CHEMBL1139119, “Anti-mycobacterial activity of a bis-sulfonamide” (2007).
Values after ≈ are worked out from the molar mass of the structure shown. One block for each compound: values may come before it. Active and inactive are the calls of the source. No cut-off for these calls is given here.

What was measured:
Format in all cases: functional
[1] = system: Mycolicibacterium smegmatis; assay: Antimicrobial activity against Mycobacterium smegmatis
[2] = system: Candida albicans; assay: Antimicrobial activity against Candida albicans
[3] = system: Staphylococcus aureus; assay: Antimicrobial activity against Staphylococcus aureus
Outline: (§1)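 Overnight bacterial culture diluted 1000-fold into fresh medium the next day, then exposed to compound at five doses (100, 25, 6.25, 1.56, 0.39 μg/mL) in DMSO (final 1% v/v). DMSO-only and ampicillin no-growth controls were included. Incubated overnight at 37 °C in duplicate. Scored as % growth inhibition, averaged over two independent determinations, giving MIC50.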

[4] = system: Vibrio harveyi; assay: Antimicrobial activity against Vibrio harveyi; outline: as §1
[5] = system: Escherichia coli; assay: Antimicrobial activity against Escherichia coli
[6] = system: Mycolicibacterium smegmatis; assay: Growth inhibition of Mycobacterium smegmatis at 25 ug/ml
[7] = system: Mycolicibacterium smegmatis; assay: Growth inhibition of Mycobacterium smegmatis at 100 ug/ml
[8] = system: Candida albicans; assay: Growth inhibition of Candida albicans at 25 ug/ml
[9] = system: Candida albicans; assay: Growth inhibition of Candida albicans at 100 ug/ml

MIC50 [1]: > 100 µg/mL
SMILES: NS(=O)(=O)c1ccc(C(=O)O)cc1 [CARZENIDE]
Activity [2]: inactive
Activity [3]: inactive
Activity [4]: inactive

MIC50 [1]: > 100 µg/mL
SMILES: C#CCNC(=O)c1ccc(S(N)(=O)=O)cc1
Activity [2]: inactive
Activity [3]: inactive
Activity [4]: inactive

MIC50 [1]: 500 µg/mL (≈ 860 µM)
SMILES: CN[C@@H]1[C@H](O[C@H]2[C@H](O[C@H]3[C@H](O)[C@@H](O)[C@H](N=C(N)N)[C@@H](O)[C@@H]3N=C(N)N)O[C@@H](C)[C@]2(O)C=O)O[C@@H](CO)[C@H](O)[C@H]1O [STREPTOMYCIN]

MIC50 [1]: > 100 µg/mL
SMILES: Nc1ccc(S(N)(=O)=O)cc1 [SULFANILAMIDE]
Activity [2]: inactive
Activity [3]: inactive
Activity [4]: inactive

More lines, now with the values behind:

SMILES: NS(=O)(=O)c1ccc(-n2cc(CO)nn2)cc1
MIC50 [1]: > 100 µg/mL
Activity [2]: inactive
Activity [3]: inactive
Activity [4]: inactive

SMILES: CC1(C)S[C@@H]2[C@H](NC(=O)[C@H](N)c3ccccc3)C(=O)N2[C@H]1C(=O)O [AMPICILLIN]
MIC50 [5]: 500 µg/mL (≈ 1430 µM)
MIC50 [3]: 500 µg/mL (≈ 1430 µM)
MIC50 [4]: 500 µg/mL (≈ 1430 µM)

SMILES: [N-]=[N+]=Nc1ccc(S(N)(=O)=O)cc1
Activity [2]: inactive
Activity [3]: inactive
Activity [4]: inactive

SMILES: NS(=O)(=O)c1ccc(C(=O)NCc2cn(-c3ccc(S(N)(=O)=O)cc3)nn2)cc1
MIC50 [1]: 100 µg/mL (≈ 229 µM)
Activity [2]: inactive
Activity [3]: inactive
Activity [4]: inactive

SMILES: NS(=O)(=O)c1ccc(C(=O)OCc2cn(-c3ccc(S(N)(=O)=O)cc3)nn2)cc1
MIC50 [1]: < 25 µg/mL
MIC50 [2]: 100 µg/mL (≈ 229 µM)
Activity [3]: inactive
Activity [4]: inactive
inhibition at 25 µg/mL [6]: 68%
inhibition at 100 µg/mL [7]: 92%
inhibition at 25 µg/mL [8]: 36%
inhibition at 100 µg/mL [9]: 49%

SMILES: C#CCOC(=O)c1ccc(S(N)(=O)=O)cc1
MIC50 [1]: > 100 µg/mL
Activity [2]: inactive
Activity [3]: inactive
Activity [4]: inactive
